Measured values: PMC7016295 (Acta Pharmaceutica Sinica. B, 2019)

Tested on: xenograft tumors of murine glioma GL261 cells
Assay: GL261 xenograft tumor model
Type: in vivo, C57BL/6 mice
Method in brief: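 About 3 × 10⁶ GL261 cells implanted subcutaneously at the left scapula of male C57BL/6 mice (6–8 weeks). At 100–300 mm³, mice randomized (n = 7/group). Vehicle (0.5% methylcellulose) oral daily. TMZ 100 mg/kg oral every 2 days, alone or with 50 mg/kg. Endpoint: tumour weight; body weight; CD31 immunohistochemistry (1:200) on 4 μm paraffin sections.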

Structure (SMILES): Cn1nnc2c(C(N)=O)ncn2c1=O [TMZ, temozolomide]
- body weight (GL261 xenograft mice, vs control (co-treatment vs TMZ group)): significantly decreased
- tumor inhibition rate (TMZ only, 100 mg/kg oral every 2 days): 34.15%
